Results taken from ChEMBL document CHEMBL3091366, “New 5-Aryl-1H-imidazoles display in vitro antitumor activity against apoptosis-resistant cancer models, including melanomas, through mitochondrial targeting” (J Med Chem, 2013).
Values joined by “and” are separate entries in the source; they are usually repeats but may differ in a detail not shown here. Identical values can stand only once.

Legend:
[1] = tested on: SK-MEL-28; experiment: Cytotoxicity against apoptotic-resistant human SK-MEL-28 cells assessed as growth inhibition after 72 hrs by MTT-based colorimetric assay; assay type: functional, cell-based
Method in brief: (§1)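 MTT colorimetric assay, 72 h exposure to the fumarate salt. Read-out is reduction of MTT to formazan by living cells. IC50 is the concentration that reduces the whole cell population by 50%. Six replicates per condition. Where compounds were not tested on every line, apoptosis-sensitive lines were PC3, MCF-7, LoVo and B16F10, and apoptosis-resistant lines were U373, T98G, A549 and SK-MEL-28.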

[2] = tested on: T98G; experiment: Cytotoxicity against apoptotic-resistant human T98G cells assessed as growth inhibition after 72 hrs by MTT-based colorimetric assay; assay type: functional, cell-based; method in brief: as §1
[3] = tested on: PC-3; experiment: Cytotoxicity against apoptotic-sensitive human PC3 cells assessed as growth inhibition after 72 hrs by MTT-based colorimetric assay; assay type: functional, cell-based; method in brief: as §1
[4] = Cytotoxicity against apoptotic-resistant human U373 cells assessed as growth inhibition after 72 hrs by MTT-based colorimetric assay; assay type: functional, cell-based, U-373MG ATCC; method in brief: as §1
[5] = tested on: LoVo; experiment: Cytotoxicity against apoptotic-sensitive human LoVo cells assessed as growth inhibition after 72 hrs by MTT-based colorimetric assay; assay type: functional, cell-based; method in brief: as §1
[6] = tested on: A549; experiment: Cytotoxicity against apoptotic-resistant human A549 cells assessed as growth inhibition after 72 hrs by MTT-based colorimetric assay; assay type: functional, cell-based; method in brief: as §1
[7] = tested on: MCF7; experiment: Cytotoxicity against apoptotic-sensitive human MCF7 cells assessed as growth inhibition after 72 hrs by MTT-based colorimetric assay; assay type: functional, cell-based; method in brief: as §1
[8] = tested on: B16-F10; experiment: Cytotoxicity against apoptotic-sensitive mouse B16F10 cells assessed as growth inhibition after 72 hrs by MTT-based colorimetric assay; assay type: functional, cell-based; conditions: B16-F10, 72 h; method in brief: as §1

SMILES	IC50 ([1]; Homo sapiens, SK-MEL-28, 72 h) [µM]	IC50 ([2]; Homo sapiens, T98G, 72 h) [µM]	IC50 ([3]; Homo sapiens, PC-3, 72 h) [µM]	IC50 ([4]; Homo sapiens, U373 MG, 72 h) [µM]	IC50 ([5]; Homo sapiens, LoVo, 72 h) [µM]	IC50 ([6]; Homo sapiens, A549, 72 h) [µM]	IC50 ([7]; Homo sapiens, MCF7, 72 h) [µM]	IC50 [8] [µM]	IC50 ([1]; sk-mel-28)	IC50 ([2]; t98g)	IC50 ([3]; pc-3)	IC50 ([4]; u-373mg atcc) [µM]	IC50 ([5]; lovo)	IC50 ([6]; a549)	IC50 ([7]; mcf7)
C=CCCCCOc1ccc(C)cc1-c1cnc(OCCC=C)n1C	83	94	59	33	41	59	53	–	–	–	–	–	–	–	–
C=CCCCCOc1cc(F)ccc1-c1cnc(OCCC=C)n1C	83	> 100	64	> 100	45	74	59	–	–	–	–	–	–	–	–
C=CCCCCOc1ccccc1-c1cnc(S(=O)(=O)c2ccccc2)n1C	38	71	33	63	27	38	25	–	–	–	–	–	–	–	–
C=CCCOc1ncc(-c2ccccc2OC)n1C	21	39	25	16	24	22	27	–	–	–	–	–	–	–	–
Cn1c2cnc1OCCCCCCCCCCCOc1ccccc1-2	47	56	36	48	32	36	41	–	–	–	–	–	–	–	–
CCCCCCOc1ncc(-c2ccccc2OC)n1C	43	58	33	–	27	37	27	38	–	–	–	–	–	–	–
COc1ccccc1-c1cnc(OC)n1C	> 100	> 100	> 100	> 100	73	> 100	> 100	–	–	–	–	–	–	–	–
Cn1c2cnc1OCCCCCCCCOc1cc3ccccc3cc1-2	23	32	25	24	16	26	19	–	–	–	–	–	–	–	–
C=CCCCCOc1ncc(-c2cc(C(C)C)ccc2OC)n1C	3	6	9	–	3	4	18	7	–	–	–	–	–	–	–
C=CCCCCOc1ccccc1-c1cnc(OC)n1C	85	> 100	86	> 100	47	80	98	–	–	–	–	–	–	–	–
C=CCCCCOc1ccccc1-c1cnc(OCCOCC=C)n1C	59	65	36	60	26	34	32	–	–	–	–	–	–	–	–
COc1ccc2c(c1)-c1cnc(n1C)OCCCCCCCCO2	57	68	40	63	34	40	32	–	–	–	–	–	–	–	–
C=CCCCCOc1nccn1C	> 100	> 100	> 100	–	> 100	> 100	> 100	51	–	–	–	–	–	–	–
C=CCCCCOc1nc(-c2ccccc2OC)cn1C	> 100	> 100	86	–	81	91	77	69	–	–	–	–	–	–	–
Cn1c2cnc1OCCCCCCCCOc1cc(F)ccc1-2	58	69	46	70	32	43	35	–	–	–	–	–	–	–	–
COc1ccccc1-c1cnc(OCCCc2ccccc2)n1C	4	3	27	–	3	3	3	7	–	–	–	–	–	–	–
C=CCCCCOc1ccccc1-c1cnc(NC(=O)CCCC=C)n1C	7	22	11	7	10	8	22	–	–	–	–	–	–	–	–
C=CCCCCOc1ncc(-c2cc(Cl)ccc2OC)n1C	28	48	32	–	28	34	25	29	–	–	–	–	–	–	–
Cn1c2cnc1OCC/C=C\CCCCOc1ccccc1-2	85	100	62	–	40	74	63	70	–	–	–	–	–	–	–
Cn1c2cnc1OCCCCCCCCCOc1ccccc1-2	72	74	61	78	34	69	71	–	–	–	–	–	–	–	–
Cn1c2cnc1NC(=O)CCCCCCCCCOc1ccccc1-2	59	64	61	38	33	43	61	–	–	–	–	–	–	–	–

SMILES	IC50 ([1]; Homo sapiens, SK-MEL-28, 72 h) [µM]	IC50 ([2]; Homo sapiens, T98G, 72 h) [µM]	IC50 ([3]; Homo sapiens, PC-3, 72 h) [µM]	IC50 ([4]; Homo sapiens, U373 MG, 72 h) [µM]	IC50 ([5]; Homo sapiens, LoVo, 72 h) [µM]	IC50 ([6]; Homo sapiens, A549, 72 h) [µM]	IC50 ([7]; Homo sapiens, MCF7, 72 h) [µM]	IC50 [8] [µM]	IC50 ([1]; sk-mel-28)	IC50 ([2]; t98g)	IC50 ([3]; pc-3)	IC50 ([4]; u-373mg atcc) [µM]	IC50 ([5]; lovo)	IC50 ([6]; a549)	IC50 ([7]; mcf7)
C=CCCCCOc1ncc(-c2cc(F)c(F)cc2OC)n1C	40	53	40	–	36	43	32	43	–	–	–	–	–	–	–
C#CCCCCOc1ncc(-c2ccccc2OC)n1C	38	35	21	–	11	22	10	34	–	–	–	–	–	–	–
C=CCCOc1ccccc1-c1cnc(S(=O)(=O)c2ccccc2)n1C	60	> 100	42	> 100	32	73	67	–	–	–	–	–	–	–	–
CCCCOc1ncc(-c2ccccc2OC)n1C	82	96	71	–	39	87	55	71	–	–	–	–	–	–	–
C=CCCCCOc1ncc(I)n1C	> 100	> 100	> 100	–	84	> 100	> 100	51	–	–	–	–	–	–	–
Cn1c2cnc1OCCCCCCCCOc1ccc(F)cc1-2	72	77	52	73	43	58	52	–	–	–	–	–	–	–	–
Cn1c2cnc1OCCCCCCCCCCOc1ccccc1-2	31	41	31	31	33	48	24	–	–	–	–	–	–	–	–
C=CCCCCCOc1ncc(-c2ccccc2OCCCCC=C)n1C	79	63	70	76	32	62	63	–	–	–	–	–	–	–	–
Cn1c2cnc1OCCCCCCCCCCOc1cc3ccccc3cc1-2	33	22	25	29	28	20	24	–	–	–	–	–	–	–	–
C=CCCCCOc1ccc(F)cc1-c1cnc(OCCC=C)n1C	82	87	52	73	38	61	43	–	–	–	–	–	–	–	–
C=CCCCCOc1ccccc1-c1cnc(OCCC=C)n1C	17	29	19	33	12	9	8	–	–	–	–	–	–	–	–
Cc1ccc2c(c1)-c1cnc(n1C)OCCCCCCCCO2	55	63	36	57	34	41	34	–	–	–	–	–	–	–	–
COc1ccccc1-c1cnc(OCC(F)(F)C(F)(F)C(F)(F)C(F)(F)C(F)(F)F)n1C	66	78	72	–	51	83	63	38	–	–	–	–	–	–	–
Cn1c2cnc1OCCCCCCCCOc1ccccc1-2 (single isomer, unassigned; atropisomer)	–	–	–	–	–	–	–	–	64 µM and 66 µM	75 µM and 92 µM	49 µM and 57 µM	71	37 µM and 63 µM	59 µM and 54 µM	44 µM and 43 µM
C=CCCCCOc1cc2ccccc2cc1-c1cnc(OCCCCC=C)n1C	59	40	38	33	25	16	37	–	–	–	–	–	–	–	–
C=CCCCCOc1ncc(-c2ccccc2OC)n1C	13	5	24	9	4	5	5	–	–	–	–	–	–	–	–
C=CCCCCOc1ccc(OC)cc1-c1cnc(OCCC=C)n1C	62	74	43	67	33	43	37	–	–	–	–	–	–	–	–
C=CCCCCOc1cc2ccccc2cc1-c1cnc(OCCC=C)n1C	25	32	14	27	25	21	25	–	–	–	–	–	–	–	–
C=CCCCCOc1ccccc1-c1cnc(OCCCC=C)n1C	19	3	28	5	4	3	7	–	–	–	–	–	–	–	–
Cn1c(-c2ccccc2O)cnc1S(=O)(=O)c1ccccc1	> 100	> 100	> 100	> 100	56	> 100	> 100	–	–	–	–	–	–	–	–
